Drawing on ChEMBL document CHEMBL1125211, “Design and synthesis of HIV protease inhibitors. Variations of the carboxy terminus of the HIV protease inhibitor L-682,679” (J Med Chem, 1991), this text covers IC50 and MIC for 43 compounds.

Values after ≈ are worked out from the molar mass of the structure shown.

Assay [1] concerns the target T1, Human immunodeficiency virus type 1 protease (Human immunodeficiency virus 1, UniProt Q72874). In words: Inhibitory activity against HIV Protease in peptide cleavage assay. The essentials: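 HIV-1 protease substrate cleavage assay. Inhibitor was dissolved in DMSO and added to the enzyme mixture at the required concentrations. Substrate cleavage was measured by HPLC, and IC50 was calculated from the extent of cleavage.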

For the next assay, the system named is H9. In words: Ability to inhibit HIV-1 infection in H9 human T-lymphoid cells. The class given is functional. Conditions: read-out: MIC100. The method, boiled down: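 HIV-1 spread in culture of H9 human T-lymphoid cells, tested at concentrations up to 12 μM. Value reported as MIC100, the minimum concentration giving 100% inhibition of viral spread.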
Assay [2] concerns the target T1, Human immunodeficiency virus type 1 protease. Briefly: Inhibitory activity against HIV protease in peptide cleavage assay. The method, boiled down: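 HIV-1 protease peptide-substrate cleavage assay. Inhibitor dissolved in DMSO and added to the enzyme mixture at the required concentrations. Extent of substrate cleavage determined by HPLC. IC50 calculated from cleavage extent.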

With `CCC(C)[C@H](NC(=O)[C@H](Cc1ccccc1)C[C@H](O)[C@H](Cc1ccccc1)NC(=O)OC(C)(C)C)C(=O)NCc1ccccc1` (some centres undefined), in assay [1], the IC50 (as a rule, the point on the concentration scale where inhibition reaches its midpoint) amounted to 0.71 nM. Moreover, the MIC in the assay on H9 amounted to 1.5 µM (≈ 0.924 µg/mL).

`CC(C)[C@H](NC(=O)[C@H](Cc1ccccc1)C[C@H](O)[C@H](Cc1ccccc1)NC(=O)OC(C)(C)C)C(=O)NCC(O)CN1CCOCC1` (some centres undefined) registered a concentration for half-maximal inhibition (IC50) in assay [2] of 0.88 nM. In turn, `C[C@H](NC(=O)[C@H](Cc1ccccc1)C[C@H](O)[C@H](Cc1ccccc1)NC(=O)OC(C)(C)C)C(N)=O` had an IC50 in assay [1] of 7 nM. The MIC in the assay on H9 is 6 µM (≈ 2.9 µg/mL). Consider `CC(C)[C@H](NC(=O)[C@H](Cc1ccccc1)C[C@H](O)[C@H](Cc1ccccc1)NC(=O)OC(C)(C)C)C(=O)NCc1nc2ccccc2[nH]1`, for which half-maximal inhibition in assay [2] (IC50) was put at 0.2 nM.

In the case of `CCC(C)[C@H](NC(=O)[C@H](Cc1ccccc1)C[C@H](O)[C@H](Cc1ccccc1)NC(=O)OC(C)(C)C)C(N)=O` (some centres undefined), in assay [1], the IC50 is 2.7 nM. Besides, the MIC in the assay on H9 came out at 3 µM (≈ 1.58 µg/mL). Regarding `CCC(C)[C@H](NC(=O)[C@H](Cc1ccccc1)C[C@H](O)[C@H](Cc1ccccc1)NC(=O)OC(C)(C)C)C(=O)NCc1ncc[nH]1` (some centres undefined), the IC50 in assay [2] turned out to be 0.88 nM. `CC(C)(C)OC(=O)N[C@@H](Cc1ccccc1)[C@@H](O)C[C@@H](Cc1ccccc1)C(=O)N[C@H](C(N)=O)c1ccccc1` returned an IC50 in assay [1] of 0.9 nM. The MIC in the assay on H9 came out at 1.5 µM (≈ 0.819 µg/mL). Consider `CC(C)[C@H](NC(=O)[C@H](Cc1ccccc1)C[C@H](O)[C@H](Cc1ccccc1)NC(=O)OC(C)(C)C)C(=O)NCc1ccccn1`, for which the IC50 in assay [2] came out at 0.75 nM. This counts as sub-nanomolar.

Turning to `CCC(C)[C@H](NC(=O)[C@H](Cc1ccccc1)C[C@H](O)[C@H](Cc1ccccc1)NC(=O)OC(C)(C)C)C(=O)NCCO` (some centres undefined), the IC50 in assay [2] stood at 0.46 nM. The MIC in the assay on H9 was 0.4 µM (≈ 0.228 µg/mL). The compound `CC(C)(C)OC(=O)N[C@@H](Cc1ccccc1)[C@@H](O)C[C@@H](Cc1ccccc1)C(=O)NCC(N)=O` showed an IC50 in assay [1] of 550 nM. In turn, `CC(C)C[C@H](NC(=O)[C@H](Cc1ccccc1)C[C@H](O)[C@H](Cc1ccccc1)NC(=O)OC(C)(C)C)C(=O)NCCO` showed an IC50 in assay [2] of 2.1 nM. Also, the MIC in the assay on H9 is 3 µM (≈ 1.71 µg/mL). In the case of `CC(C)C[C@@H](NC(=O)[C@H](Cc1ccccc1)C[C@H](O)[C@H](Cc1ccccc1)NC(=O)OC(C)(C)C)C(N)=O`, the IC50 in assay [1] stood at 3100 nM.

For the compound `CCN(CC)CC(O)CNC(=O)[C@@H](NC(=O)[C@H](Cc1ccccc1)C[C@H](O)[C@H](Cc1ccccc1)NC(=O)OC(C)(C)C)C(C)C` (some centres undefined), the half-inhibitory concentration (IC50) in assay [2] came to 6.3 nM. Consider `CC(C)C[C@H](NC(=O)[C@H](Cc1ccccc1)C[C@H](O)[C@H](Cc1ccccc1)NC(=O)OC(C)(C)C)C(=O)NCCc1ccccc1`, for which, in assay [2], the IC50 stood at 15 nM. Turning to `CC(C)C[C@H](NC(=O)[C@H](Cc1ccccc1)C[C@H](O)[C@H](Cc1ccccc1)NC(=O)OC(C)(C)C)C(=O)NC(CO)Cc1ccccc1` (some centres undefined), the IC50 in assay [2] worked out at 1.5 nM. In assay [2], `CC(C)[C@H](NC(=O)[C@H](Cc1ccccc1)C[C@H](O)[C@H](Cc1ccccc1)NC(=O)OC(C)(C)C)C(=O)NCc1ccccc1` returned a concentration for half-maximal inhibition (IC50) of 0.24 nM. This IC50 lies about 6.2-fold lower than the previous one.

For the compound `CC(C)[C@H](NC(=O)[C@H](Cc1ccccc1)C[C@H](O)[C@H](Cc1ccccc1)NC(=O)OC(C)(C)C)C(=O)NCc1cccnc1`, in assay [2], the IC50 was 0.69 nM. As for `CCC(C)[C@H](NC(=O)[C@H](Cc1ccccc1)C[C@H](O)[C@H](Cc1ccccc1)NC(=O)OC(C)(C)C)C(=O)NCc1ccccn1` (some centres undefined), in assay [2], the half-inhibitory concentration (IC50) turned out to be 1.3 nM. Also, the MIC in the assay with H9 came out at 0.78 µM (≈ 0.481 µg/mL). Consider `CC(C)(C)OC(=O)N[C@@H](Cc1ccccc1)[C@@H](O)C[C@@H](Cc1ccccc1)C(=O)N[C@@H](CO)C(N)=O`, for which the IC50 in assay [1] stood at 606 nM. Take `CC(C)[C@H](NC(=O)[C@H](Cc1ccccc1)C[C@H](O)[C@H](Cc1ccccc1)NC(=O)OC(C)(C)C)C(=O)NCc1ccncc1`: the midpoint of inhibition in assay [2], the IC50, lay at 0.62 nM. For the same compound, in the assay on H9, the MIC turned out to be 0.4 µM (≈ 0.241 µg/mL). The compound `CC(C)(C)OC(=O)N[C@@H](Cc1ccccc1)[C@@H](O)C[C@@H](Cc1ccccc1)C(=O)N[C@@H](Cc1ccccc1)C(N)=O` registered an IC50 in assay [1] of 29 nM. That is a double-digit nanomolar value. For `CC(C)[C@H](NC(=O)[C@H](Cc1ccccc1)C[C@H](O)[C@H](Cc1ccccc1)NC(=O)OC(C)(C)C)C(=O)NCC(O)CO` (some centres undefined), the IC50 in assay [2] stood at 0.05 nM. For the same compound, in the assay with H9, the MIC came to 1.5 µM (≈ 0.879 µg/mL). For `CC(C)[C@H](NC(=O)[C@H](Cc1ccccc1)C[C@H](O)[C@H](Cc1ccccc1)NC(=O)OC(C)(C)C)C(=O)NCCN`, 0.46 nM corresponded to half-maximal inhibition in assay [2] (IC50). Still for that read-out and setting: with `CC(C)(C)OC(=O)N[C@@H](Cc1ccccc1)[C@@H](O)C[C@@H](Cc1ccccc1)C(=O)N[C@H](C(=O)NCc1ccccc1)c1ccccc1` the figure was 5.8 nM; with `CC(C)C[C@H](NC(=O)[C@H](Cc1ccccc1)C[C@H](O)[C@H](Cc1ccccc1)NC(=O)OC(C)(C)C)C(=O)NCCCN(C)C`, 23 nM. `CC[C@H](C)[C@H](NC(=O)[C@H](Cc1ccccc1)C[C@H](O)[C@H](Cc1ccccc1)NC(=O)OC(C)(C)C)C(=O)NCc1nc2ccccc2[nH]1` returned an IC50 in assay [2] of 0.06 nM. Besides, the MIC in the assay on H9 is 0.2 µM (≈ 0.131 µg/mL). In assay [2], `CC(C)[C@H](NC(=O)[C@H](Cc1ccccc1)C[C@H](O)[C@H](Cc1ccccc1)NC(=O)OC(C)(C)C)C(=O)NCCCN1CCOCC1` gave an IC50 of 2.9 nM. That is a single-digit nanomolar value. The same measure, in the same setting: with `CN(C)CCCNC(=O)[C@@H](NC(=O)[C@H](Cc1ccccc1)C[C@H](O)[C@H](Cc1ccccc1)NC(=O)OC(C)(C)C)c1ccccc1` the figure was 26 nM. In assay [1], `CC(C)(C)OC(=O)N[C@@H](Cc1ccccc1)[C@@H](O)C[C@@H](Cc1ccccc1)C(=O)N[C@@H](CC1CCCCC1)C(N)=O` returned an IC50 of 64 nM. That is a double-digit nanomolar value.

For the compound `CC[C@H](C)[C@H](NC(=O)[C@H](Cc1ccccc1)C[C@H](O)[C@H](Cc1ccccc1)NC(=O)OC(C)(C)C)C(=O)NC(=O)C(N)Cc1ccccc1` (some centres undefined), 0.25 nM corresponded to half-maximal inhibition in assay [1] (IC50). On the same count and under the same terms, in the case of `CC(C)[C@H](NC(=O)[C@H](Cc1ccccc1)C[C@H](O)[C@H](Cc1ccccc1)NC(=O)OC(C)(C)C)C(N)=O` it was 1.1 nM. In turn, `CC(C)(C)OC(=O)N[C@@H](Cc1ccccc1)[C@@H](O)C[C@@H](Cc1ccccc1)C(=O)N[C@@H](Cc1ncc[nH]1)C(N)=O` yielded an IC50 in assay [2] of 770 nM. The same measure, in the same setting: in the case of `CCC(C)[C@H](NC(=O)[C@H](Cc1ccccc1)C[C@H](O)[C@H](Cc1ccccc1)NC(=O)OC(C)(C)C)C(=O)NCCN(C)C` (some centres undefined) it was 7.1 nM. Take `CC(C)C[C@H](NC(=O)[C@H](Cc1ccccc1)C[C@H](O)[C@H](Cc1ccccc1)NC(=O)OC(C)(C)C)C(N)=O`: half-maximal inhibition in assay [1] (IC50) was put at 10 nM. Compound `CC(C)C[C@H](NC(=O)[C@H](Cc1ccccc1)C[C@H](O)[C@H](Cc1ccccc1)NC(=O)OC(C)(C)C)C(=O)NCc1ccccc1` had an IC50 in assay [1] of 1.4 nM. Further, the MIC in the assay on H9 was 3 µM (≈ 1.85 µg/mL).

Turning to `CC(C)(C)OC(=O)N[C@@H](Cc1ccccc1)[C@@H](O)C[C@@H](Cc1ccccc1)C(=O)N[C@H](C(=O)NCc1nc2ccccc2[nH]1)c1ccccc1`, 0.07 nM corresponded to half-maximal inhibition in assay [2] (IC50). With `CCC(C)[C@H](NC(=O)[C@H](Cc1ccccc1)C[C@H](O)[C@H](Cc1ccccc1)NC(=O)OC(C)(C)C)C(=O)NCC(O)CO` (some centres undefined), the IC50 in assay [2] was determined as 0.15 nM.

Regarding `CNCCNC(=O)[C@@H](NC(=O)[C@H](Cc1ccccc1)C[C@H](O)[C@H](Cc1ccccc1)NC(=O)OC(C)(C)C)C(C)C`, in assay [2], the IC50 is 1.73 nM. `CC(C)(C)OC(=O)N[C@@H](Cc1ccccc1)[C@@H](O)C[C@@H](Cc1ccccc1)C(=O)N[C@H](C(N)=O)C1CCCCC1` showed an IC50 in assay [1] of 5.2 nM. Compound `CC(C)(C)OC(=O)N[C@@H](Cc1ccccc1)[C@@H](O)C[C@@H](Cc1ccccc1)C(=O)N[C@@H](Cc1cc2ccccc2[nH]1)C(N)=O` came in with a 50% inhibitory concentration (IC50) in assay [2] of 60 nM. Still for that read-out and setting: with `CC(C)[C@H](NC(=O)[C@H](Cc1ccccc1)C[C@H](O)[C@H](Cc1ccccc1)NC(=O)OC(C)(C)C)C(=O)NCCO` the figure was 0.44 nM; with `CCC(C)[C@H](NC(=O)[C@H](Cc1ccccc1)C[C@H](O)[C@H](Cc1ccccc1)NC(=O)OC(C)(C)C)C(=O)NCCCN(C)C` (some centres undefined), 7.9 nM. In assay [1], `CC(C)[C@H](NC(=O)[C@H](Cc1ccccc1)C[C@H](O)[C@H](Cc1ccccc1)NC(=O)OC(C)(C)C)C(=O)NCCCN(C)C` returned a concentration for half-maximal inhibition (IC50) of 3.4 nM.
